Screening results (PubChem)
The list is not random: actives were taken first. Their share in the collection is about 1.6%.
GSTO1 inh – blocks human GSTO1 in RBBP9 counter-screen. 300,000 compounds, 1.1% hits. P78417. inhibition, % at 5.96 µM. recombinant GSTO1, activity-based probe fluorescence polarization;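 active = inhibition above the campaign mean inhibition plus 3 SD, cut at about 35% in these data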
Target sequence (P78417 whole entry, looked up): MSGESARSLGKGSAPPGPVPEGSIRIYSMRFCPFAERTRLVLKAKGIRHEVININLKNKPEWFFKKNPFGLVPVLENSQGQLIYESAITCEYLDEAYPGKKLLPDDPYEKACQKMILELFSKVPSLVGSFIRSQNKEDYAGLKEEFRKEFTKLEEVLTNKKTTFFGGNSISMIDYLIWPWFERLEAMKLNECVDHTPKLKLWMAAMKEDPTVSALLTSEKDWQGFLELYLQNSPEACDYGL
PAD4 inh – inhibitors of human PAD4; recombinant PAD4, RCA probe fluorescence polarization; inhibition, % at 6.36 µM; 330,000 compounds, 0.41% hits;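 active = percent inhibition above a cutoff equal to the mean of all tested compounds plus 3 SD, cut at about 15% in these data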
HKDC1 inh – HKDC1 (human) hexokinase inhibition. 340,000 compounds, 0.16% hits. inhibition, % at 20 µM. AID 493160. Q2TB90. recombinant HKDC1, G6PDH/diaphorase resazurin coupled fluorescence;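 active = inhibition above about 35% when tested at 20 µM, limit read from the data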
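Test system: HK5 enzyme. Quantity: 5 µg/mL HK5 final. Reagent: glucose and ATP substrates. Schedule: 90 min reaction incubation at room temperature, dark. Technique: resazurin-to-resorufin fluorescence via G6PDH and diaphorase coupling, 525/613 nm. Control set: DMSO wells with and without enzyme mix.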
TDP2 inh – blocks human TDP2 phosphodiesterase activity; O95551; recombinant TDP2, T5PNP hydrolysis, p-nitrophenol absorbance 415 nm; 370,000 compounds, 0.34% hits; inhibition, % at 12.8 µM;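 active = inhibition above the mean of all tested compounds plus 3 SD, set per campaign, cut at about 25% in these data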
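Evaluation: % inhibition relative to enzyme-containing and enzyme-free wells. Material: recombinant human TDP2. Benchmarks: enzyme-free and DMSO wells. Timing: enzyme reaction with compound for 2 h at 37 °C. Compound dosing: 12.8 µM only. Measured by: p-Nitrophenol epi absorbance. Reagent: T5PNP substrate at 5 mM, a TopII-DNA adduct mimic. Replication: single well per compound.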
UCH37 inh – human UCH37 deubiquitinating enzyme inhibition; 330,000 compounds, 0.33% hits; purified proteasome/UCH37, Ub-AMC cleavage fluorescence; inhibition, % (test concentration not listed); Q9Y5K5;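 active = mean inhibition over replicate wells above about 20%, limit read from the data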
Target sequence (Q9Y5K5 whole entry, looked up): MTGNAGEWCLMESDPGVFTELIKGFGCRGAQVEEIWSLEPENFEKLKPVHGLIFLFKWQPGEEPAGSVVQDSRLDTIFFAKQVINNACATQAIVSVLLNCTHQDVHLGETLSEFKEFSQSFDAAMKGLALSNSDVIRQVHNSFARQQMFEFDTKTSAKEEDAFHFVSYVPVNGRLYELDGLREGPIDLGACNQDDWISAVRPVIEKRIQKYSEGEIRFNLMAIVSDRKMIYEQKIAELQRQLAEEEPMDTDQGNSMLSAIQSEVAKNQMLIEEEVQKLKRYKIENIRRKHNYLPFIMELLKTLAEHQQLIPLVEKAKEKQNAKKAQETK
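Material: human UCH37 enzyme supplied as purified proteasome complex. Measure: % inhibition of Ub-AMC cleavage fluorescence. Medium: pH 7.4 Tris-HCl (50 mM) with ovalbumin, ATP-MgCl2, DTT. Times: 30 min preincubation with enzyme, 25 min cleavage at room temperature. Detection: AMC fluorescence intensity at 355/460 nm.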
CTSL1 counter – blocks F. hepatica cathepsin L1 in PFM18AAP counter-screen; inhibition, % at 5.96 µM; recombinant F. hepatica cathepsin L1, Z-Leu-Arg-MCA fluorescence; 300,000 compounds, 0.49% hits; AID 1906;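 active = inhibition above the mean of all tested compounds plus 3 SD, set per screening campaign, cut at about 17% in these data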
PAD4 confirm – PAD4 (human) inhibition, confirmed. shares compounds with PAD4 inh. recombinant PAD4, RCA probe fluorescence polarization. inhibition, % at 6.36 µM. 1,200 compounds, 28% hits;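 active = mean inhibition across replicates above the hit cutoff set by the earlier primary screen, cut at about 15% in these data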;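 note: inhibitors block active-site labeling by the probe so polarization falls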
A number is an active result; 0 = inactive; - = not tested or not shown.

SMILES	GSTO1 inh	PAD4 inh	HKDC1 inh	TDP2 inh	UCH37 inh	CTSL1 counter	PAD4 confirm
CCOC(=O)NC(=O)/C(C#N)=C\Nc1sccc1C(=O)OC	0	35	0	0	28	0	0
Cc1nn(-c2ccccc2)c2c1C(c1ccncc1)C(C#N)=C(N)O2 (centres undefined)	0	25	0	0	0	0	0
NC(=O)NN=Cc1cc(Br)ccc1OC(=O)c1ccccc1	-	-	-	-	0	-	-
CCOC(=O)c1cc(C)sc1NC(=O)CSC1=NCCS1	0	15.3	0	0	0	0	19.4
CCOC(=O)c1ccc(NC(=O)CSC2=NC(=O)C(CC)C(=O)N2)cc1 (centres undefined)	0	21	0	0	0	0	20
Cc1ccc2c(c1)-c1c(ssc1=S)C(C)(C)N2C(=O)CSc1nncn1C	0	17.1	0	0	0	0	21.9
Cc1onc(-c2ccccc2Cl)c1C(=O)NCc1cccnc1	0	0	0	0	0	0	-
Cn1cccc1/C=C1\SC(=S)N(NC(=O)c2ccccc2Cl)C1=O	0	18	0	0	-	0	0
COc1cccc(C2C(C#N)=C(N)OC3=C2C(=O)CC(c2ccco2)C3)c1OCc1ccc(F)cc1 (centres undefined)	0	0	0	0	0	0	-
Cc1ccc(-n2nc(C)c3c2OC(N)=C(C#N)C3c2cccs2)cc1 (centres undefined)	0	41	0	0	0	0	0
Cc1c(C(=O)N2CCCCC2)c(S(=O)(=O)N2CCN(c3ccc(Cl)cc3)CC2)c(C)n1C	0	68	0	0	0	0	0
Cc1cccc(N=CC2=C(O)CC(C)(C)CC2=O)n1	-	-	-	-	0	-	-
CN(C(=O)c1ccc(NC(=O)Cc2cccc([N+](=O)[O-])c2)cc1)C1CC1	-	35.1	0	0	0	-	0
CC[n+]1ccc(/C=C2\Sc3ccccc3N2CCCS(=O)(=O)[O-])c2ccccc21	0	0	0	0	0	0	-
Cc1n[nH]c(=S)n(/N=C/c2cccs2)c1=O	0	18	0	0	-	0	0
CC(C)CCc1c(O)nc(SCC(=O)N2CCCCCC2)[nH]c1=O	0	16.1	-	0	-	0	0
COc1ccc(C(N)c2nccc3cc(OC)c(OC)cc23)cc1OC (centres undefined)	39.3	21.6	0	-	0	26.3	0
O=C(c1ccncc1)N1N=C(C2CC2)CC1(O)C(F)(F)F (centres undefined)	0	24.3	0	0	0	0	0
NC1=NC(=O)C(=Cc2ccccc2)S1	-	-	0	0	-	-	-
Nc1nc2cc(S(=O)(=O)NC3=NCCCCC3)ccc2s1	0	28	0	0	0	0	25
Cc1cc([N+](=O)[O-])nn1CCCC(=O)Nc1ccc2c(c1)OCO2	0	15	0	0	0	0	0
COc1ccccc1N1CCN(CC(O)=C(C#N)c2nc(-c3ccccc3)cs2)CC1	-	-	-	-	0	-	-
Cc1ccc(C2(C)NC(=O)N(CC(=O)NC(=O)NC(C)(C)C)C2=O)cc1 (centres undefined)	0	16	0	0	0	0	0
COc1cccc(/C=C2/CN(C)CC3=C2OC(N)=C(C#N)C3c2cccc(OC)c2)c1 (centres undefined)	0	61	0	0	0	0	0
CCn1cc(C=NNC(=O)c2cc3c(ccc4ccccc43)o2)c2ccccc21	-	-	-	-	0	-	-
SMILES	GSTO1 inh	PAD4 inh	HKDC1 inh	TDP2 inh	UCH37 inh	CTSL1 counter	PAD4 confirm
CCOc1ccc2[nH]c(=O)c(CN(Cc3cccs3)C(CC)c3nnnn3C(C)(C)CC)cc2c1 (centres undefined)	-	-	0	0	0	-	-
CCNc1nc(NC(C)C)nc(N(C#N)C(C)C(=O)N(C)C)n1 (centres undefined)	0	0	0	0	0	0	-
Cc1[nH]c2ccccc2c1C(C#N)(C#N)C1C(=O)c2ccccc2C1=O	73	37	57	0	0	0	0
CC1=CC(C)(C)N2C(=O)C3(C(C#N)=C(N)OC4=C3C(=O)CC(C)(C)C4)c3c(C)c(C)cc1c32 (centres undefined)	0	39.9	0	0	0	0	0
COC(=O)c1[nH]c(=O)c2ccccc2c1O	0	31	0	-	0	0	0
COc1cccc(N/C(=N\C(=S)Nc2ccc(C)cc2C)Nc2nc(C)cc(C)n2)c1	-	-	-	-	0	-	-
CC1=NNC(=O)C1CCC(=O)NN=Cc1ccccc1 (centres undefined)	-	-	-	-	0	-	-
Cc1cc[n+](-c2[nH]c(=O)sc2C=N/N=C(\[O-])c2ccccc2)cc1	-	-	-	-	0	-	-
CC(=NNC(=O)CNc1cccc(C(F)(F)F)c1)c1ccc(Br)cc1	-	-	-	-	0	-	-
Cn1c(=O)oc2cc(S(=O)(=O)Nc3ccc(Cl)cc3)ccc21	0	0	0	0	0	0	-
CCN(CC)CCN(C(=O)c1ccc2ncsc2c1)c1nc2cc3c(cc2s1)OCO3	0	22.2	0	0	0	0	0
COC(=O)c1ccc(C(=O)OC)c(NC(=O)COc2ccccc2OC)c1	0	15.9	0	0	0	0	18.1
Cc1ccc(-n2c(SCC(=O)NN=Cc3c(C)nn(-c4ccccc4)c3C)nc3ccccc3c2=O)cc1	-	-	-	-	0	-	-
Cc1ccc(-c2cc(C(=O)NN=C/C=C/c3ccco3)c3ccccc3n2)cc1C	-	-	-	-	0	-	-
COc1ccc(-c2cn[nH]c2-c2ccc(OC)cc2O)cc1	0	0	0	0	0	0	-
CCOC(=O)/C(C#N)=C/C=C1\C=Cc2ccccc2N1CC	0	87.4	0	0	0	0	18.6
CC(=O)N(c1ccc(Cl)cc1)c1cn(C(C)=O)c2ccccc12	0	0	0	0	0	0	-
O=C1NC2=C(CCc3ccccc32)C(c2ccccc2)N1 (centres undefined)	0	27.4	0	0	0	0	0
Cc1cccc(/C=C/c2nc3ccccc3c(=O)n2Cc2ccccc2)c1	0	0	0	0	0	0	-
CC(CCc1ccccc1)NC(=O)CNC(=O)COc1ccccc1 (centres undefined)	0	30	0	0	0	0	0
C#CCn1c(=NC(=O)CSC(C)=O)sc2cc(F)ccc21	0	0	0	-	0	0	-
O=C(NN=Cc1ccccc1O)c1ccncc1	-	-	-	-	0	-	-
CC(/C=C/c1ccco1)=NNC(=O)c1ccc(C)nc1	-	-	-	-	0	-	-
O=C(NC(C(=O)NN=Cc1cccnc1)c1n[nH]c(=O)c2ccccc12)c1ccccc1 (centres undefined)	-	-	-	-	0	-	-
O=C(Nc1ccc(Br)cc1)C1C2C=CC3(O2)C1C(=O)N(CCN1CCCCC1)C3C(=O)NC1CCCCC1 (centres undefined)	0	0	0	0	0	0	-
CC(C)c1ccc(N2C(=O)CSC23C(=O)N2CCCc4cccc3c42)cc1 (centres undefined)	0	15	0	0	0	0	20
